# Key:
# Format in all cases: functional
# [1] = test system: Clostridioides difficile; test: Antimicrobial activity against Clostridium difficile isolate 79 by Etest
# Summary of the method: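 Rifampin MIC by Etest on brucella blood agar, run per the strip manufacturer's instructions, against clinical isolates typed by HindIII REA.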
# [2] = test system: Clostridioides difficile; test: Antimicrobial activity against Clostridium difficile isolate 78 by agar dilution method
# Summary of the method: (§1)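 CLSI reference agar dilution for anaerobes, with endpoints read per guideline M11-A7. Rifaximin was dissolved in methanol, diluted in 0.1 M phosphate buffer pH 7.4 with 0.45% SDS, and tested at 0.0009–256 μg/ml. Rifampin was dissolved in methanol, diluted in water, and tested at 0.00001–256 μg/ml. Control strain: C. difficile ATCC 70005. Isolates were typed by HindIII REA.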
# [3] = test system: Clostridioides difficile; test: Antimicrobial activity against Clostridium difficile isolate 6 by Etest
# Summary of the method: (§2)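 Rifampin Etest strips were run on brucella blood agar following the manufacturer's instructions to give an MIC. Clinical isolates were typed by HindIII REA.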
# [4] = test system: Clostridioides difficile; test: Antimicrobial activity against Clostridium difficile isolate 55 by Etest; summary of the method: as §2
# [5] = test system: Clostridioides difficile; test: Antimicrobial activity against Clostridium difficile isolate 20 by agar dilution method
# Summary of the method: (§3)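 MIC by CLSI reference agar dilution for anaerobes, with endpoints read per M11-A7 and C. difficile […] as control. Rifaximin was dissolved in methanol, diluted in 0.1 M phosphate buffer pH 7.4 plus 0.45% SDS, and tested at 0.0009–256 μg/ml. Rifampin was dissolved in methanol, diluted in water, and tested at 0.00001–256 μg/ml.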
# [6] = test system: Clostridioides difficile; test: Antimicrobial activity against Clostridium difficile isolate 62 by Etest; summary of the method: as §2
# [7] = test system: Clostridioides difficile; test: Antimicrobial activity against rifaximin-resistant Clostridium difficile isolate 66 expressing RpoB D492N and R505K mutants by agar dilution method
# Summary of the method: as §3, with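 “MICs were found” for “MIC”, “by the” for “by”, “dilution method” for “dilution”, “with” for “plus”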
# [8] = test system: Clostridioides difficile; test: Antimicrobial activity against Clostridium difficile isolate 58 by Etest; summary of the method: as §2
# [9] = test system: Clostridioides difficile; test: Antimicrobial activity against Clostridium difficile isolate 31 by agar dilution method; summary of the method: as §3
# [10] = test system: Clostridioides difficile; test: Antimicrobial activity against Clostridium difficile isolate 9 by agar dilution method; summary of the method: as §1
# [11] = test system: Clostridioides difficile; test: Antimicrobial activity against Clostridium difficile isolate 46 by agar dilution method
# Summary of the method: as §1, with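 “dilution method” for “dilution”, “(pH 7.4)” for “pH 7.4”, “μg/ml.” for “μg/ml. Control strain:”, “[…] served as control.” for “70005.”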
smiles,measurement,setting,value
CO[C@H]1/C=C/O[C@@]2(C)Oc3c(C)c(O)c4c(O)c(c(/C=N/N5CCN(C)CC5)c(O)c4c3C2=O)NC(=O)/C(C)=C\C=C\[C@H](C)[C@H](O)[C@@H](C)[C@@H](O)[C@@H](C)[C@H](OC(C)=O)[C@@H]1C [RIFAMPIN],MIC,[1],< 2 ng/mL
same,MIC,[2],0.06 ng/mL
same,MIC,[3],< 2 ng/mL
same,MIC,[4],< 2 ng/mL
same,MIC,[5],0.9 ng/mL
same,MIC,[6],< 2 ng/mL
same,MIC,[7],> 256000 ng/mL
same,MIC,[8],< 2 ng/mL
same,MIC,[9],0.9 ng/mL
same,MIC,[10],0.06 ng/mL
same,MIC,[11],0.9 ng/mL
